From ChEMBL document CHEMBL1153546, “Pharmacokinetics of telbivudine in subjects with various degrees of renal impairment” (Antimicrob Agents Chemother, 2007)

Tests used:
[1] = Cmax in patient with end-stage renal disease at 200 mg, po administered as two single doses 2 hrs before dialysis separated by 1 week washout period; format: ADME, organism-based; set-up: dose 200 mg, route oral; settings: human, in vivo
Method in brief: (§1)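 Plasma telbivudine after one oral dose, sampled predose through 48 h and quantified by validated LC-MS/MS (LLOQ 10 ng/ml, transition 243.0→127.1 m/z). Cmax was read directly from the observed concentration-time data.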

[2] = Cmax in patient with end-stage renal disease at 200 mg, po administered as two single doses within 2 hrs of after completion of dialysis separated by 1 week washout period; format: ADME, organism-based; set-up: dose 200 mg, route oral; settings: human, in vivo; method in brief: as §1
[3] = AUC (0 to t) in human with normal renal function at 600 mg, po administered as single dose; format: ADME, organism-based; settings: plasma
Method in brief: (§2)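 Single oral telbivudine dose. Heparinized blood was drawn predose and up to 48 h postdose, with extra paired dialyzer samples for predialysis dosing. Plasma was stored at –20°C and assayed by validated HPLC-MS/MS (LLOQ 10 ng/ml, range 10–5,000 ng/ml). Noncompartmental analysis: AUC0-t by linear trapezoidal rule to last measurable concentration; AUC0-∞ = AUC0-t + Ct/kel.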

[4] = AUC (0 to t) in patient with mild renal impairment at 600 mg, po administered as single dose; format: ADME, organism-based; settings: human, plasma; method in brief: as §2
[5] = AUC (0 to t) in patient with moderate renal impairment at 400 mg, po administered as single dose; format: ADME, organism-based; settings: human, plasma; method in brief: as §2
[6] = AUC (0 to t) in patient with severe renal impairment at 200 mg, po administered as single dose; format: ADME, organism-based; settings: human, plasma; method in brief: as §2
[7] = Renal clearance in human with normal renal function at 600 mg, po administered as single dose; format: ADME, organism-based, Kidney; settings: in vivo, read-out: CL_renal (converted)
Method in brief: (§3)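 Renal clearance = Au0-t/AUC0-t, where Au0-t is the cumulative unchanged drug in urine collected over 0–48 h. Plasma and urine were assayed by validated HPLC-MS/MS after a single oral dose.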

[8] = Renal clearance in patient with mild renal impairment at 600 mg, po administered as single dose; format: ADME, organism-based, Kidney; settings: human, in vivo, read-out: CL_renal (converted); method in brief: as §3
[9] = Renal clearance in patient with moderate renal impairment at 400 mg, po administered as single dose; format: ADME, organism-based, Kidney; settings: human, in vivo, read-out: CL_renal (converted); method in brief: as §3
[10] = Renal clearance in patient with severe renal impairment at 200 mg, po administered as single dose; format: ADME, organism-based, Kidney; settings: human, in vivo, read-out: CL_renal (converted)
Method in brief: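 Single oral dose. Urine was collected at –2–0 h and over 0–4, 4–8, 8–12, 12–24 and 24–48 h; plasma was sampled over 48 h. Both matrices were assayed by HPLC-MS/MS (urine LLOQ 30 ng/ml, plasma LLOQ 10 ng/ml). Renal clearance = cumulative urinary unchanged drug (Au0-t) / AUC0-t, with AUC by the linear trapezoidal rule.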

Homo sapiens [11] = test: Plasma clearance in human with normal renal function at 600 mg, po administered as single dose; format: ADME, organism-based; settings: in vivo
Method in brief: (§4)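 Apparent total oral plasma clearance (CL/F) = dose/AUC0-∞. AUC was obtained noncompartmentally from plasma LC-MS/MS concentrations sampled up to 48 h after a single oral dose.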

[12] = Plasma clearance in patient with mild renal impairment at 600 mg, po administered as single dose; format: ADME, organism-based; settings: human; method in brief: as §4
[13] = Plasma clearance in patient with moderate renal impairment at 400 mg, po administered as single dose; format: ADME, organism-based; settings: human; method in brief: as §4
[14] = Plasma clearance in patient with severe renal impairment at 200 mg, po administered as single dose; format: ADME, organism-based; settings: human; method in brief: as §4
[15] = Plasma clearance in patient with end-stage renal disease at 200 mg, po administered as two single doses 2 hrs before dialysis separated by 1 week washout period; format: ADME, organism-based; settings: human; method in brief: as §4
[16] = Plasma clearance in patient with end-stage renal disease at 200 mg, po administered as two single doses within 2 hrs of after completion of dialysis separated by 1 week washout period; format: ADME, organism-based; settings: human; method in brief: as §4
[17] = Mean cumulative urine excretion level in human with normal renal function at 600 mg, po administered as single dose; format: ADME, organism-based; settings: read-out: Activity
Method in brief: (§5)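 Urine collected at –2 to 0 h predose and at 0–4, 4–8, 8–12, 12–24 and 24–48 h after a single oral dose. Unchanged telbivudine measured by validated HPLC-MS/MS (LLOQ 30 ng/ml, calibration 30–5,000 ng/ml), and amounts were summed cumulatively.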

[18] = Mean cumulative urine excretion level in patient with mild renal impairment at 600 mg, po administered as single dose; format: ADME, organism-based; settings: human, read-out: Activity; method in brief: as §5
[19] = Mean cumulative urine excretion level in patient with moderate renal impairment at 400 mg, po administered as single dose; format: ADME, organism-based; settings: human, read-out: Activity; method in brief: as §5
[20] = Mean cumulative urine excretion level in patient with severe renal impairment at 200 mg, po administered as single dose; format: ADME, organism-based; settings: human, read-out: Activity; method in brief: as §5
[21] = Oral bioavailability in human with normal renal function; format: ADME, organism-based; settings: in vivo
Homo sapiens [22] = test: Dialytic clearance in patient with end-stage renal disease at 200 mg, po administered as single dose 2 hrs before dialysis; format: ADME, organism-based; settings: in vivo
Method in brief: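 Dose given 2 h before a 3.5–4 h hemodialysis session. Paired pre- and postdialyzer plasma samples were taken at start, mid and end of dialysis. CLHD = [(QA×CA) – (QV×CV)]/CA, where QA and QV are dialyzer inflow and outflow blood rates and CA and CV are the paired concentrations.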

HepG2 [23] = test: Metabolic stability in human HepG2 cells assessed as Telbivudine triphosphate half life; format: ADME, cell-based
[24] = Plasma clearance in human with normal renal function; format: ADME, organism-based
Hepatitis B virus [25] = test: Antiviral activity against HBV in HBeAg-positive patient with chronic viral infection assessed as log reduction of serum viral DNA copies/ml at 60 mg/day after 6 to 12 weeks; format: functional
[26] = Cmax in human with normal renal function at 600 mg, po administered as single dose; format: ADME, organism-based; set-up: dose 600 mg, route oral; settings: in vivo; method in brief: as §1
HepG2 [27] = test: Cmax for Telbivudine triphosphate in HepG2 cells after 10 uM Telbivudine treatment; format: ADME, cell-based; settings: human, hepg2, 10 µM; read-out: Cmax_triphosphate
[28] = Terminal half life in healthy human at 200 to 800 mg/day administered as single dose; format: ADME, organism-based; settings: in vivo, read-out: beta t1/2 (converted)
Hepatitis B virus [29] = test: Antiviral activity against HBV in HBeAg-positive patient with chronic viral infection assessed as log reduction of serum viral DNA copies/ml at 60 mg/day after 4 weeks; format: functional

Cc1cn([C@@H]2C[C@@H](O)[C@H](CO)O2)c(=O)[nH]c1=O [TELBIVUDINE]
Cmax [1]: 1200 ng/mL
Cmax [2]: 2100 ng/mL
AUC(0-t) [3]: 26500 ng·h/mL
AUC(0-t) [4]: 29200 ng·h/mL
AUC(0-t) [5]: 30100 ng·h/mL
AUC(0-t) [6]: 25300 ng·h/mL
CL renal [7]: 127 mL/min
CL renal [8]: 83.3 mL/min
CL renal [9]: 43.3 mL/min
CL renal [10]: 11.7 mL/min
CL (Homo sapiens [11]): 7.6 L/h
CL/F [12]: 345 mL/min
CL/F [13]: 227 mL/min
CL/F [14]: 118 mL/min
CL/F [15]: 81.7 mL/min
CL/F [16]: 60 mL/min
dose excreted [17]: 31.5%
dose excreted [18]: 23.6%
dose excreted [19]: 19.8%
dose excreted [20]: 8%
bioavailability [21]: 52%
CL (Homo sapiens [22]): 13.3 L/h
t1/2 (HepG2 [23]): 15 h
clearance [24]: 200 mL/min
Activity (Hepatitis B virus [25]): 6 mL⁻¹
Cmax [26]: 3400 ng/mL
Cmax (HepG2 [27]): 30 µM
half-life [28]: 40 h
Activity (Hepatitis B virus [29]): 3.6 mL⁻¹
